Results as given in ChEMBL document CHEMBL4033789, “Discovery of a New Four-Leaf Clover-Like Ligand as a Potent c-MYC Transcription Inhibitor Specifically Targeting the Promoter G-Quadruplex” (J Med Chem, 2018).
Active and inactive are the calls of the source. No cut-off for these calls is given here.

Legend:
[1] = Cytotoxicity against mouse primary mesangial cells assessed as reduction in cell viability after 24 hrs by MTT assay; assay type: cell-based
Procedure, shortened: (§1)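 Cells seeded at 5.0×10^3 per well, exposed to compound for 24 h; MTT (2.5 mg/mL) added for 4 h, formazan dissolved in DMSO, OD read at 570 nm. Triplicate; IC50 from curves of mean OD against concentration.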

[2] = Binding affinity to 1 uM antiparallel HRAS G-quadruplex DNA (unknown origin) at 1 uM after 1 min by fluorescence spectroscopic analysis; assay type: ADME
Procedure, shortened: (§2)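 Fluorescence emission spectra of 1 µM compound mixed with 1 µM pre-annealed oligonucleotide (G-quadruplexes folded in 100 mM KCl by heating to 95 °C for 5 min, slow cooling), in Tris-HCl buffer.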

BJ = assay: Cytotoxicity against human BJ cells assessed as reduction in cell viability after 24 hrs by MTT assay; assay type: cell-based; procedure, shortened: as §1
[3] = Binding affinity to 1 uM c-MYC promoter G-quadruplex pu22 DNA (unknown origin) at 1 uM after 1 min by fluorescence spectroscopic analysis; procedure, shortened: as §2
SiHa [4] = assay: Cytotoxicity against human SiHa cells assessed as reduction in cell viability after 24 hrs by MTT assay; assay type: functional, cell-based; procedure, shortened: as §1
[5] = Binding affinity to 1 uM hybrid telomeric htg22 G-quadruplex DNA (unknown origin) at 1 uM after 1 min by fluorescence spectroscopic analysis; assay type: ADME; procedure, shortened: as §2
A-375 = assay: Cytotoxicity against human A375 cells assessed as reduction in cell viability after 24 hrs by MTT assay; assay type: functional, cell-based; settings: A-375, 24 h; procedure, shortened: as §1
HeLa = assay: Cytotoxicity against human HeLa cells assessed as reduction in cell viability after 24 hrs by MTT assay; assay type: functional, cell-based; procedure, shortened: as §1
Huh-7 = assay: Cytotoxicity against human Huh7 cells assessed as reduction in cell viability after 24 hrs by MTT assay; assay type: functional, cell-based; settings: Huh-7, 24 h; procedure, shortened: as §1
[6] = Binding affinity to 1 uM i-motif DNA (unknown origin) at 1 uM after 1 min by fluorescence spectroscopic analysis
[7] = Binding affinity to 1 uM G-triplex DNA (unknown origin) at 1 uM after 1 min by fluorescence spectroscopic analysis
Mus musculus [8] = assay: Toxicity in nude BALB/c mouse xenografted with human SiHa cells assessed as body weight reduction at 1 mg/kg, ip administered every other day for 24 days; assay type: organism-based; settings: in vivo, 576 h
Procedure, shortened: (§3)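 BALB/c nude mice, 5 weeks old, implanted subcutaneously in right flank with 1×10^7 SiHa cells; at ~50 mm3 tumor, 10 per group dosed ip every other day for 24 days, saline control; body weight measured daily, viscera weighed at sacrifice; mean ± SEM, Student's t test versus saline.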

SiHa [9] = assay: Antitumor activity against human SiHa cells xenografted in nude BALB/c mouse assessed as tumor growth inhibition at 1 mg/kg, ip administered every other day for 24 days; assay type: functional, organism-based
Procedure, shortened: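 BALB/c nude mice (5 weeks old) given 1×10^7 SiHa cells subcutaneously in right flank; at ~50 mm3 tumor volume, randomized (10 per group) and dosed intraperitoneally every other day for 24 days; controls got equal-volume saline. Caliper volume as 1/2 × length × width2; tumors weighed at end; inhibition rate = (1 − mean treated tumor weight/mean control tumor weight) × 100%.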

Mus musculus [10] = assay: Toxicity in nude BALB/c mouse xenografted with human SiHa cells assessed as viscera weight reduction at 1 mg/kg, ip administered every other day for 24 days; assay type: organism-based; settings: in vivo, 576 h; procedure, shortened: as §3
Mus musculus [11] = assay: In vivo stabilization of c-Myc G-quadruplex DNA in human SiHa cells xenografted in nude BALB/c mouse assessed as decrease in c-Myc expression at 1 mg/kg, ip administered every other day for 24 days by immunohistochemistry; assay type: functional, organism-based

Row | Activity [2] | Activity [3] | Activity [5] | Activity [6] | Activity [7] | SMILES | IC50 [1] | IC50 (BJ) | IC50 (SiHa [4]) | IC50 (A-375) | IC50 (HeLa) | IC50 (Huh-7) | Activity (Mus musculus [8]) | TGI (SiHa [9]) | Activity (Mus musculus [10]) | Activity (Mus musculus [11])
1 | – | Active | – | – | – | CCn1c2ccccc2c2cc(-c3nc(-c4ccc(F)cc4)c(-c4ccc(F)cc4)[nH]3)ccc21 | > 80 µM | > 80 µM | > 80 µM | > 80 µM | > 80 µM | > 80 µM | – | – | – | –
2 | Not Active | Active | Not Active | inactive | inactive | CCn1c2ccccc2c2cc(-c3nc(-c4ccc(N5CCN(C)CC5)cc4)c(-c4ccc(F)cc4)[nH]3)ccc21 | 17.3 µM | 13.9 µM | 30.1 µM | 7.4 µM | 15.3 µM | 12.4 µM | – | – | – | –

More lines, now with the values behind:

Row | SMILES | Activity [2] | Activity [3] | Activity [5] | Activity [6] | Activity [7] | IC50 [1] | IC50 (BJ) | IC50 (SiHa [4]) | IC50 (A-375) | IC50 (HeLa) | IC50 (Huh-7) | Activity (Mus musculus [8]) | TGI (SiHa [9]) | Activity (Mus musculus [10]) | Activity (Mus musculus [11])
3 | CCn1c2ccccc2c2cc(-c3nc(-c4ccc(F)cc4)c(-c4ccc(F)cc4)n3-c3ccc(OC)cc3)ccc21 | Not Active | inactive | Not Active | – | – | > 80 µM | > 80 µM | > 80 µM | > 80 µM | > 80 µM | > 80 µM | – | – | – | –
4 | CCn1c2ccccc2c2cc(-c3nc(-c4ccc(N5CCN(C)CC5)cc4)c(-c4ccc(N5CCN(C)CC5)cc4)[nH]3)ccc21 | – | – | – | – | – | 3.1 µM | 2.8 µM | 2.3 µM | 2.3 µM | 2.5 µM | 2.7 µM | – | – | – | –
5 | COc1cccc2c1C(=O)c1c(O)c3c(c(O)c1C2=O)C[C@@](O)(C(=O)CO)C[C@@H]3O[C@H]1C[C@H](N)[C@H](O)[C@H](C)O1 [DOXORUBICIN] | – | – | – | – | – | – | – | – | – | – | – | Toxic | Active | Toxic | Active
